Nine compounds from ChEMBL document CHEMBL1157014, “Synthesis, characterization and biological evaluation of some thiourea derivatives bearing benzothiazole moiety as potential antimicrobial and anticancer agents” (Eur J Med Chem, 2010) can be followed below.

What is called IC50 is the concentration at which inhibition is half-maximal. Read a low IC50 as greater potency.

For one experiment, the system named is Enterobacter cloacae. The experiment can be described thus: Antibacterial activity against Enterobacter cloacae ATCC 13047 after 24 hrs by browth microdilution assay. In kind it is functional. A digest of the protocol:
(§1)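 Broth microdilution per CLSI. Colonies suspended in 0.9% saline and adjusted to McFarland 0.5. Compounds dissolved in DMSO, diluted with distilled water to 100, 50, 25, 12.5, 6.25 and 3.125 µg/ml, with DMSO as negative control. Gentamycin (Gram-negative) and amikacin (Gram-positive) served as reference drugs. Incubation at 37 °C for 24 h. MIC taken as the lowest concentration preventing visible growth.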

Another experiment deals with Pseudomonas aeruginosa. The experiment can be described thus: Antibacterial activity against Pseudomonas aeruginosa ATCC 27853 after 24 hrs by browth microdilution assay. In kind it is functional. The essentials: as §1
The test system of another experiment is Proteus vulgaris. The experiment can be described thus: Antibacterial activity against Proteus vulgaris ATCC 13315 after 24 hrs by browth microdilution assay. In kind it is functional. The essentials:
as §1
(Broth dilution looks for growth in wells or tubes with falling amounts of substance.)

The subject of experiment [1] is Staphylococcus epidermidis. As to the kind of experiment: Antibacterial activity against Staphylococcus epidermidis ATCC 12228 after 24 hrs by browth microdilution assay. Format: functional. The conditions noted are these: ATCC 12228, 24 h. The essentials:
as §1

The test system of the next experiment is Staphylococcus aureus. As to the kind of experiment: Antibacterial activity against Staphylococcus aureus ATCC 29213 after 24 hrs by browth microdilution assay. In kind it is functional. The conditions noted are these: ATCC 29213, 24 h. A digest of the protocol: as §1
A further experiment deals with Enterococcus faecalis. The experiment can be described thus: Antibacterial activity against Enterococcus faecalis ATCC 29212 after 24 hrs by browth microdilution assay. In kind it is functional. The following applies: ATCC 29212, 24 h. A digest of the protocol:
as §1

Another experiment concerns Nakaseomyces glabratus. As to the kind of experiment: Antifungal activity against Candida glabrata ATCC 32554 after 48 hrs by browth microdilution assay. In kind it is functional. The conditions noted are these: ATCC 32554, 48 h. The essentials:
(§2)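 Yeast colonies suspended in 0.9% saline and adjusted to McFarland 0.5, then tested by CLSI broth microdilution. Compounds in DMSO, diluted with distilled water to 3.125–100 µg/ml, with DMSO as negative control and nystatin as reference. Incubation at 37 °C, read after 48 h. MIC is the lowest concentration with no visible growth.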

A further experiment deals with Candida albicans. As to the kind of experiment: Antifungal activity against Candida albicans ATCC 90028 after 48 hrs by browth microdilution assay. Format: functional. The following applies: ATCC 90028, 48 h. The essentials: as §2
The subject of the next experiment is Candida tropicalis. As to the kind of experiment: Antifungal activity against Candida tropicalis ATCC 20336 after 48 hrs by browth microdilution assay. Format: functional. The conditions noted are these: ATCC 20336, 48 h. A digest of the protocol:
as §2

A further experiment deals with Pichia kudriavzevii. As to the kind of experiment: Antifungal activity against Candida krusei ATCC 6268 after 48 hrs by browth microdilution assay. Format: functional. The conditions noted are these: ATCC 6268, 48 h. A digest of the protocol: as §2
Another experiment concerns MCF7. As to the kind of experiment: Cytotoxicity against human MCF7 after 24 hrs by MTT assay. The following applies: MCF7, 24 h. In kind it is functional, cell-based. The essentials: (§3)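 Cells grown in MEM with 10% FBS and 1% glutamine at 5% CO2, seeded at 1.0×10^4 cells. Exposed to compounds at 1–100 µM in medium containing 0.1% DMSO for 24 h at 37 °C. MTT (1 mg/ml) added for 5 h at 37 °C, then DMSO added and absorbance read at 540 nm. Run in triplicate; IC50 determined.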
(In general: Formazan colour is commonly taken as a measure of viable cells.)

A further experiment concerns HeLa. As to the kind of experiment: Cytotoxicity against human HeLa after 24 hrs by MTT assay. Format: functional, cell-based. A digest of the protocol: as §3
For the next experiment, the system named is Escherichia coli. As to the kind of experiment: microbe, parasite or virus in culture. The following applies: ATCC 25922, 24 h.
For experiment [2], the system named is Staphylococcus aureus (ATCC 25923). The experiment can be described thus: Antibacterial activity against Staphylococcus aureus ATCC 25923 after 24 hrs by browth microdilution assay. The conditions noted are these: ATCC 25923, 24 h.

In brackets after ≈: the same amount, converted by molar mass.

With `Nc1ccc2sc(NC(=S)NC(=O)c3ccc([N+](=O)[O-])cc3)nc2c1`, the MIC against Enterobacter cloacae (ATCC 13047, 24 h) is 25 µg/mL (≈ 66.9 µM); with Pseudomonas aeruginosa (ATCC 27853, 24 h), 50 µg/mL (≈ 134 µM); against Proteus vulgaris (ATCC 13315, 24 h), 25 µg/mL (≈ 66.9 µM); in [1] it was 50 µg/mL (≈ 134 µM); in the experiment with Staphylococcus aureus it was 50 µg/mL (≈ 134 µM); against Enterococcus faecalis it was 50 µg/mL (≈ 134 µM). For the same compound, the MIC in the experiment on Nakaseomyces glabratus amounted to 50 µg/mL (≈ 134 µM); with Candida albicans, 50 µg/mL (≈ 134 µM); in the experiment with Candida tropicalis it was 25 µg/mL (≈ 66.9 µM); in the experiment on Pichia kudriavzevii, 50 µg/mL (≈ 134 µM); with Escherichia coli it was 25 µg/mL (≈ 66.9 µM); in experiment [2] it was 50 µg/mL (≈ 134 µM). Further, the figures for the IC50 in the experiment with MCF7 and in the experiment on HeLa were 33.2 µM and 63.1 µM, respectively.

With `O=C(NC(=S)Nc1nc2cc(Br)ccc2s1)c1ccc([N+](=O)[O-])cc1`, the MIC (in [1]; in the experiment on Staphylococcus aureus; against Enterococcus faecalis; against Nakaseomyces glabratus; against Candida albicans; against Candida tropicalis) was 50 µg/mL (≈ 114 µM) each time. For the same compound, the MIC (against Pichia kudriavzevii; in [2]) was 50 µg/mL (≈ 114 µM) throughout. Also, the results for the IC50 in the experiment on MCF7 and in the experiment with HeLa were 32.4 µM and 56.5 µM, respectively.

Take GENTAMICIN: the MIC in the experiment with Enterobacter cloacae was determined as 2 µg/mL; with Pseudomonas aeruginosa it was 1 µg/mL; against Proteus vulgaris, 2 µg/mL.

On to `O=C(NC(=S)Nc1nc2cc([N+](=O)[O-])ccc2s1)c1ccccc1`, for which the MIC against Enterobacter cloacae (ATCC 13047, 24 h) turned out to be 25 µg/mL (≈ 69.8 µM); against Pseudomonas aeruginosa (ATCC 27853, 24 h), 20 µg/mL (≈ 55.8 µM); with Proteus vulgaris (ATCC 13315, 24 h) it was 15 µg/mL (≈ 41.9 µM); in experiment [1], 20 µg/mL (≈ 55.8 µM); with Staphylococcus aureus, 25 µg/mL (≈ 69.8 µM); in the experiment with Enterococcus faecalis, 50 µg/mL (≈ 140 µM). In addition, the MIC against Nakaseomyces glabratus was 15 µg/mL (≈ 41.9 µM); with Candida albicans, 25 µg/mL (≈ 69.8 µM); against Candida tropicalis it was 50 µg/mL (≈ 140 µM); against Pichia kudriavzevii it was 50 µg/mL (≈ 140 µM); with Escherichia coli, 20 µg/mL (≈ 55.8 µM); in experiment [2], 15 µg/mL (≈ 41.9 µM). In addition, the IC50 in the experiment with MCF7 worked out at 41.6 µM; in the experiment on HeLa, 75.1 µM.

Take `Nc1ccc2sc(NC(=S)NC(=O)c3cccs3)nc2c1`: the MIC was determined as 50 µg/mL (≈ 149 µM) with Enterobacter cloacae (ATCC 13047, 24 h); 50 µg/mL (≈ 149 µM) against Pseudomonas aeruginosa (ATCC 27853, 24 h); 25 µg/mL (≈ 74.7 µM) with Proteus vulgaris (ATCC 13315, 24 h); 20 µg/mL (≈ 59.8 µM) in the experiment with Nakaseomyces glabratus; 25 µg/mL (≈ 74.7 µM) against Candida albicans; 25 µg/mL (≈ 74.7 µM) against Candida tropicalis. Moreover, the MIC in the experiment with Pichia kudriavzevii worked out at 25 µg/mL (≈ 74.7 µM); with Escherichia coli, 20 µg/mL (≈ 59.8 µM). In addition, the IC50 in the experiment on MCF7 is 28.4 µM; with HeLa, 56.1 µM.

Take `O=C(NC(=S)Nc1nc2ccccc2s1)c1cccs1`: the MIC against Enterobacter cloacae (ATCC 13047, 24 h) was determined as 50 µg/mL (≈ 157 µM); with Pseudomonas aeruginosa (ATCC 27853, 24 h), 50 µg/mL (≈ 157 µM); in the experiment with Proteus vulgaris (ATCC 13315, 24 h), 50 µg/mL (≈ 157 µM); in [1], 50 µg/mL (≈ 157 µM); in the experiment with Staphylococcus aureus it was 50 µg/mL (≈ 157 µM); in the experiment with Enterococcus faecalis it was 50 µg/mL (≈ 157 µM). For the same compound, the MIC against Nakaseomyces glabratus stood at 25 µg/mL (≈ 78.3 µM); against Candida albicans it was 50 µg/mL (≈ 157 µM); against Candida tropicalis, 50 µg/mL (≈ 157 µM); with Pichia kudriavzevii, 25 µg/mL (≈ 78.3 µM); against Escherichia coli, 25 µg/mL (≈ 78.3 µM); in [2], 50 µg/mL (≈ 157 µM). Besides, the values for the IC50 in the experiment on MCF7 and in the experiment on HeLa were 32.6 µM and 68.2 µM, respectively.

With `NCC[C@H](O)C(=O)N[C@@H]1C[C@H](N)[C@@H](O[C@H]2O[C@H](CN)[C@@H](O)[C@H](O)[C@H]2O)[C@H](O)[C@H]1O[C@H]1O[C@H](CO)[C@@H](O)[C@H](N)[C@H]1O` [AMIKACIN], the MIC in experiment [1] stood at 0.5 µg/mL (≈ 0.854 µM); with Staphylococcus aureus it was 2 µg/mL (≈ 3.42 µM); in the experiment on Enterococcus faecalis, 4 µg/mL (≈ 6.83 µM); in experiment [2] it was 2 µg/mL (≈ 3.42 µM).

On to `O=C(NC(=S)Nc1nc2ccccc2s1)c1ccc([N+](=O)[O-])cc1`, for which the half-inhibitory concentration (IC50) in the experiment with MCF7 came to 33.8 µM; in the experiment with HeLa, 62.6 µM.

In the case of `CCCC(=O)NC(=S)Nc1nc2cc(N)ccc2s1`, the MIC came out at 50 µg/mL (≈ 170 µM) in experiment [1]; 50 µg/mL (≈ 170 µM) in the experiment with Staphylococcus aureus; 50 µg/mL (≈ 170 µM) in the experiment on Enterococcus faecalis; 50 µg/mL (≈ 170 µM) in the experiment on Nakaseomyces glabratus; 20 µg/mL (≈ 67.9 µM) with Candida albicans; 50 µg/mL (≈ 170 µM) against Candida tropicalis. The compound further displayed an MIC against Pichia kudriavzevii of 50 µg/mL (≈ 170 µM). Also, in the experiment with MCF7, half-maximal inhibition (IC50) required 44.7 µM.
